According to paper PMC3103643 (Journal of natural products, 2011):
pIC50: −log10 of the molar value.

Legend:
[1] = test system: HT-29 human colon cancer cells; assay: Cytotoxicity assay; assay type: cell-based; conditions: three days incubation, SRB
Procedure, shortened: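 HT-29 cells were trypsinized and seeded, then treated with test compound in DMSO at serial dilutions, with DMSO as negative control and paclitaxel as positive control, for three days at 37 °C, 5% CO2. Cells were fixed for 30 min at room temperature, washed, dried overnight and stained with SRB. Dye was solubilized in tris-base buffer and read at 515 nm. ED50 came from nonlinear regression, triplicates, two independent experiments.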

p65 subunit of NF-κB = p65 subunit of NF-κB (Homo sapiens, UniProt Q04206); assay: Enzyme-based ELISA NF-κB p65 inhibition assay; conditions: read-out: NF-κB p65 inhibition IC50, HeLa cell nuclear extracts
[2] = test system: HT-29 (colon adenocarcinoma), MCF-7 (breast cancer), and MDA-MB-435 (melanoma); assay: In vivo hollow fiber assay; set-up: species or system human; conditions: highest dose used 20 mg/kg; ip
Procedure, shortened: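 Hollow fibers carried HT-29, MCF-7 and MDA-MB-435 cells. Test compounds and the paclitaxel positive control were dosed ip across 1–20 mg/kg.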

Sequence of p65 subunit of NF-κB (Q04206 whole entry): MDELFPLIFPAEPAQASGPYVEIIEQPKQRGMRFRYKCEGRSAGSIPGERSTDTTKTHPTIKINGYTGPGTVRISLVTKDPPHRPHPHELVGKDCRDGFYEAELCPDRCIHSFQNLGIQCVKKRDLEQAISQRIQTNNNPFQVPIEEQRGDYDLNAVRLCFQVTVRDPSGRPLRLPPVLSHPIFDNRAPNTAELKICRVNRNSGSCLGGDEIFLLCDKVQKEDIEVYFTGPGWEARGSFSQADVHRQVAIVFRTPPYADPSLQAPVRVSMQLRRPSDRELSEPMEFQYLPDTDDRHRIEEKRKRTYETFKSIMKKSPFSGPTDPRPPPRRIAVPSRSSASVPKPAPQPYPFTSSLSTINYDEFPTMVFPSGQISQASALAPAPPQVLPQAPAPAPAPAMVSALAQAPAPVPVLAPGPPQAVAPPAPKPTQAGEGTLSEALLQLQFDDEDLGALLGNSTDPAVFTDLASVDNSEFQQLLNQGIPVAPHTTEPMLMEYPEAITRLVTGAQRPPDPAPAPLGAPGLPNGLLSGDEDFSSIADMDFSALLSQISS

Molecule	cytotoxicity ED50 towards HT-29 cells [1]	pIC50 (p65 subunit of NF-κB)	activity in in vivo hollow fiber assay [2]
1,3,7-trihydroxy-2,4-diisoprenylxanthone [Compound 5]	>10000 nM	5.54	
COc1c(OC(C)=O)cc2oc3cc(OC(C)=O)c(CC=C(C)C)c(O)c3c(=O)c2c1CC=C(C)C [Compound 8, 3,6-di-O-acetyl-α-mangostin]			inactive
